pKi: −log10 of the molar value. Read-outs that look alike come from different tables or passages of the source. Marks after values point to notes of the source that are not given here.
Tests used:
5-HT1A receptors [1] = molecular target: T1, 5-HT1A receptors (Homo sapiens, UniProt P08908); settings: ref Hillmer et al., 2014, cited from earlier work; for HP/CB PET ratio / Brain Uptake: human; for HP/CB PET ratio: 90 mins post-injection; for Brain Uptake: initial, 1–2 min post-injection
T1 sequence (P08908 1-422): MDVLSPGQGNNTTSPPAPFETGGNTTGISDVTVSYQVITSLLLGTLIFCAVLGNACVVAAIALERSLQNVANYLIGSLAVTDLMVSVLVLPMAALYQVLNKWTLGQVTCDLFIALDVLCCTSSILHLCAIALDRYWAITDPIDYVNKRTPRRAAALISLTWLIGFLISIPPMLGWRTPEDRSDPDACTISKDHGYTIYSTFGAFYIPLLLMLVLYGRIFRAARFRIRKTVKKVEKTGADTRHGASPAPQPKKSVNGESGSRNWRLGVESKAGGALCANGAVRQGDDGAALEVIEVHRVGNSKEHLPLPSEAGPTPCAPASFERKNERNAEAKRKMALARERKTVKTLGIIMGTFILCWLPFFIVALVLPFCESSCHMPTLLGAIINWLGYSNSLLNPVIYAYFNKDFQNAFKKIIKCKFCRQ

[2] = human plasma; ref Hillmer et al., 2014; cited from earlier work
5-HT2B = 5-HT2B (Homo sapiens, UniProt P41595); experiment: NIMH PDSP binding affinity, human cloned receptor
D1 = D1 (Homo sapiens, UniProt P21728); experiment: NIMH PDSP binding affinity, human cloned receptor; settings: D1-like receptors
[3] = molecular target: serotonin 5-HT1A receptors; settings: rat brain homogenates labeled with 3H-WAY 100635; ref Saigal et al., 2013; cited from earlier work
5-HT1A receptors [4] = settings: cited from earlier work
5-HT1A receptors [5] = molecular target: T2, 5-HT1A receptors (Rattus norvegicus, UniProt P19327); settings: 90 mins post-injection, cited from earlier work
T2 sequence (P19327 1-422): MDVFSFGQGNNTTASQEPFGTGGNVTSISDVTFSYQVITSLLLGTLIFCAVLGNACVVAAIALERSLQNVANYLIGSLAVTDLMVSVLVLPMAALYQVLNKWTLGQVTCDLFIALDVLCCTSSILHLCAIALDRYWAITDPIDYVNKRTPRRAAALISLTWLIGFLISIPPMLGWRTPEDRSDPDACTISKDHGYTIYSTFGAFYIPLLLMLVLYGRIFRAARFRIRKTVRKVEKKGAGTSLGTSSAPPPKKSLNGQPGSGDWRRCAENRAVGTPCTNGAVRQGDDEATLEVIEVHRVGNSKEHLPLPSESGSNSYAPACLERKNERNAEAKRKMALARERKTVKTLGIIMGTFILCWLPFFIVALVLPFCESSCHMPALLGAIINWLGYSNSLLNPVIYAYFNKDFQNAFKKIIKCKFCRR

D2 subtype = D2 subtype (Homo sapiens, UniProt P14416); experiment: NIMH PDSP binding affinity, human cloned receptor; settings: read-out: Affinity, D2 subtype
5-HT1A receptors [6] = molecular target: T1, 5-HT1A receptors; experiment: In vitro autoradiography of 18F-Mefway, human postmortem hippocampus sections; type: binding
How it was run: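 Dog tissue: unfixed beagle brain (4.5–15.4 yr), stored at −80 °C, cut as 10 µm hemi-coronal slices with hippocampus and cortex. Human tissue: postmortem hippocampus (PMI 3.8–5.8 h), cut at 7 µm. Slices preincubated in 50 mM Tris-HCl pH 7.4 for 10 min at room temperature, then incubated with 37–185 kBq/mL tracer at 37 °C for 1 h. […] Two 1-min ice-cold buffer washes, then 24 h phosphor-screen exposure. Binding read as DLU/mm².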

5-HT1A receptors [7] = molecular target: T2, 5-HT1A receptors; experiment: In vitro autoradiography of 18F-Mefway, rat brain slices; type: binding
How it was run: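 Horizontal 10 µm slices covering hippocampus, frontal cortex, dorsal raphe and cerebellum. Sources: frozen brains of male BALB/c mice (25 g) or male Sprague-Dawley rats (250–300 g). Preincubated in 50 mM Tris-HCl pH 7.4 for 10 min at room temperature, then 37–185 kBq/mL tracer at 37 °C for 1 h. […] Washed, then phosphor screen for 24 h. Regional DLU/mm² expressed as ratios to cerebellum as reference.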

α1B = α1B (Homo sapiens, UniProt P35368); experiment: NIMH PDSP binding affinity, human cloned receptor
[8] = test system: serotonin 5-HT1A receptor; type: binding, human; settings: [5-HT1A affinity/other receptor affinity]×100; 5-HT1A 0.6 or 2.2 nM for WAY-100635, 0.9 nM for Mefway
[9] = molecular target: serotonin 5-HT1A receptor (Homo sapiens, UniProt P08908); type: binding; settings: human cloned receptor, PDSP
[10] = [5-HT1A affinity/other receptor affinity]×100, 5-HT1A 0.6 or 2.2 nM for WAY-100635, 0.9 nM for Mefway

Sequence of 5-HT2B (P41595 whole entry): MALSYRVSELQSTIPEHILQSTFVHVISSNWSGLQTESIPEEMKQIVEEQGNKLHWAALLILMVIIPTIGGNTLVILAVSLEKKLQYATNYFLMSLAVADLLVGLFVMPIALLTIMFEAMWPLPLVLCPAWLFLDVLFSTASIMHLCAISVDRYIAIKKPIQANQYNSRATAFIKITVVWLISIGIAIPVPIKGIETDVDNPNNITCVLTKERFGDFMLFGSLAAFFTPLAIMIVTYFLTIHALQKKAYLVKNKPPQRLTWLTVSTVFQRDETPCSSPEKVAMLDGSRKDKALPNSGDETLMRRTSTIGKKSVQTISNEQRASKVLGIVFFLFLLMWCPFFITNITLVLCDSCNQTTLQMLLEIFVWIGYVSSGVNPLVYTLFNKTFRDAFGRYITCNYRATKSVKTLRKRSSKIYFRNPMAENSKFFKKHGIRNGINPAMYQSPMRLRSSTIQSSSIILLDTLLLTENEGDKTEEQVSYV
Sequence of α1B (P35368 whole entry): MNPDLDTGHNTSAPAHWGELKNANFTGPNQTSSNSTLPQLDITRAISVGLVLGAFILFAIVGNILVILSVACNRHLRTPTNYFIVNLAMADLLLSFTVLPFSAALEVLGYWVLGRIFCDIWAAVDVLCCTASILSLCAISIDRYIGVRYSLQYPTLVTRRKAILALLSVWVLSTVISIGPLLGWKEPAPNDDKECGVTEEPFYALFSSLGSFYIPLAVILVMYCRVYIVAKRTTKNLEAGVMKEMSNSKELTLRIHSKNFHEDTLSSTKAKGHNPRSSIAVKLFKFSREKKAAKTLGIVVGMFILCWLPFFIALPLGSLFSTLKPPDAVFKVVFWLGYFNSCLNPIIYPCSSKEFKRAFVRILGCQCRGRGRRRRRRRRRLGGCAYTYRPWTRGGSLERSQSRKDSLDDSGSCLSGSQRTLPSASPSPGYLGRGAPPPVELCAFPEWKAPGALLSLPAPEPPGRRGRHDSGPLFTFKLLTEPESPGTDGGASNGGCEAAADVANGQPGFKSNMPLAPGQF
Sequence of D1 (P21728 whole entry): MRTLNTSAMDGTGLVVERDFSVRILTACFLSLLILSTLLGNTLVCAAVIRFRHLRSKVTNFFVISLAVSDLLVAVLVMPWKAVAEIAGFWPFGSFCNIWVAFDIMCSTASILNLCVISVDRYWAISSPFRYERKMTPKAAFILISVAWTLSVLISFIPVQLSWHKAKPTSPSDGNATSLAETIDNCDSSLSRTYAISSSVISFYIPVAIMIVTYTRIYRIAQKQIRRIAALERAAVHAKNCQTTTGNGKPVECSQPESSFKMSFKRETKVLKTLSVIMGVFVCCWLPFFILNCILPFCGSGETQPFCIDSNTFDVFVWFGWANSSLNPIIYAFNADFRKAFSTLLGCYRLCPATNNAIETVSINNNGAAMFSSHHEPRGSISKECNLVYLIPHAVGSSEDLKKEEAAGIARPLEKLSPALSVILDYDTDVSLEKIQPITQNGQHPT
Sequence of D2 subtype (P14416 whole entry): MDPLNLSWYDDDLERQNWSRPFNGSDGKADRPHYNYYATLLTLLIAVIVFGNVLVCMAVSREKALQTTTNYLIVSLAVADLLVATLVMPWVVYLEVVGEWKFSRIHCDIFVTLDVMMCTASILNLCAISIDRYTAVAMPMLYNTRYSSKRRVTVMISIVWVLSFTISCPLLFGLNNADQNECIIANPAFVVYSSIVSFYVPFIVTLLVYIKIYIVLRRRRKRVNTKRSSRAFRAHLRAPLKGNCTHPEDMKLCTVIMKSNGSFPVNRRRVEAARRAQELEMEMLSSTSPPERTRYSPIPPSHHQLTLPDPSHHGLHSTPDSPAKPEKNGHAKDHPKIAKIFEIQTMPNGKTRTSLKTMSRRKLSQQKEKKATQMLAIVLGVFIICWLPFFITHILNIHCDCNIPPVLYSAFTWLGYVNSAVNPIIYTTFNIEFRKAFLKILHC

COc1ccccc1N1CCN(CCN(C(=O)C2CCC(CF)CC2)c2ccccn2)CC1 (stereo not drawn) [Mefway]
Adverse or pharmacologic effects in human subjects (5-HT1A receptors [1]; approximately 185 MBq bolus, 6 subjects): no adverse or clinically detectable pharmacologic effects
Binding potential HP, BPND (5-HT1A receptors [1]; human hippocampus): 2.7 ^i
HP/CB PET ratio (5-HT1A receptors [1]): 4 ^i
HP/CB PET ratio (5-HT1A receptors [1]; listed as 18F-Mefway): 4
Brain Uptake (5-HT1A receptors [1]): 0.002 ^e %ID/cc
Brain Uptake (5-HT1A receptors [1]; listed as 18F-Mefway): 0.002 %ID/cc
Free Fraction in plasma [2]: 5% ^j
% human 5HT1A Selectivity, 5-HT2B (5-HT2B; [10]): 0.35%
pKi (5-HT2B; read-out: Binding affinity, Ki, 5-HT2B, human cloned receptor, PDSP): 6.59
Affinity, D1 subtype (D1): very poor affinities
Binding affinity, Ki, 5-HT1A, rat brain homogenates [3]: subnanomolar affinity
Raphe ratio with respect to cerebellum (5-HT1A receptors [4]; monkey, higher resolution P4 scanner, ref Wooten et al., 2011b): greater than 3
HP/CB PET ratio (5-HT1A receptors [4]; monkey, 90 mins post-injection, ref Saigal et al., 2006, Wooten et al., 2011b): 10 ^f
Raphe BPND (5-HT1A receptors [4]; monkey, ref Wooten et al., 2011b): greater than 3
Raphe ratio with respect to cerebellum (5-HT1A receptors [4]; monkeys, EXACT HR+ PET scanner, ref Saigal et al., 2006): approximately 2
Raphe to cerebellum ratio (5-HT1A receptors [4]; monkeys, scanner not stated (abstract)): approximately 3
HP/CB PET ratio (5-HT1A receptors [5]; ref Saigal et al., 2013, listed as 18F-Mefway): 10
HP/CB PET ratio (5-HT1A receptors [5]; ref Saigal et al., 2013): 10 ^g
pKi (D2 subtype): 6.73
Ratio of hippocampus versus white matter, autoradiography (5-HT1A receptors [6]; human hippocampus sections): 13
Binding displaced in hippocampus and cortex (5-HT1A receptors [6]; in the presence of 10 μM of WAY-100635, human (all the species)): > 95%
Binding displaced in hippocampus and cortex (5-HT1A receptors [7]; in the presence of 10 μM of WAY-100635, rat (all the species)): > 95%
Ratio in cortical regions, autoradiography (5-HT1A receptors [7]; rats): > 10
Ratio of hippocampus to cerebellum, autoradiography (5-HT1A receptors [7]; rats, brain slices incubated for one hr): 30
Ratio of raphe to cerebellum, autoradiography (5-HT1A receptors [7]; rats, horizontal sections): 23
% human 5HT1A Selectivity, α1B (α1B; [10]): 0.18%
pKi (α1B; read-out: Binding affinity, Ki, α1B, human cloned receptor, PDSP): 6.30
% human 5HT1A Selectivity, 5-HT1A [8]: 100%
Binding affinity, Ki, 5-HT1A [9]: subnanomolar affinity
pKi ([9]; read-out: Binding affinity, Ki, 5-HT1A): 9.05

— paper PMC4783179 (The Journal of comparative neurology, 2015)
